Active and inactive are the calls of the source. The calls are words filed in the database; no cut-off is given here.
Tests used:
[1] = species on record: Homo sapiens; assay: Inhibition of tubulin (unknown origin) polymerization
[2] = Cytotoxicity against patient-derived JK2 cells assessed as reduction in cell viability after 3 days by Alamar blue assay; type: functional, cell-based; settings: Homo sapiens, JK2, 72 h
Outline: (§1)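 The patient-derived glioblastoma lines were grown as stem cells under defined conditions to keep the phenotype and genotype of the resected tumours. Viability after treatment was read with Alamar blue.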

[3] = Cytotoxicity against patient-derived SJH1 cells assessed as reduction in cell viability after 3 days by Alamar blue assay; type: functional, cell-based; settings: Homo sapiens, SJH1, 72 h; outline: as §1
[4] = target: Dual specificity tyrosine-phosphorylation-regulated kinase 1A (Homo sapiens, UniProt Q13627); assay: Inhibition of DYRK1A (unknown origin) using woodtide as substrate after 10 mins in presence of [gamma-33P]ATP by microbeta scintillation counting
[5] = target: Dual specificity tyrosine-phosphorylation-regulated kinase 1B (Homo sapiens, UniProt Q9Y463); assay: Inhibition of DYRK1B (unknown origin) using woodtide as substrate after 40 mins in presence of [gamma-33P]ATP by microbeta scintillation counting
Sequence of Dual specificity tyrosine-phosphorylation-regulated kinase 1B (Q9Y463 whole entry): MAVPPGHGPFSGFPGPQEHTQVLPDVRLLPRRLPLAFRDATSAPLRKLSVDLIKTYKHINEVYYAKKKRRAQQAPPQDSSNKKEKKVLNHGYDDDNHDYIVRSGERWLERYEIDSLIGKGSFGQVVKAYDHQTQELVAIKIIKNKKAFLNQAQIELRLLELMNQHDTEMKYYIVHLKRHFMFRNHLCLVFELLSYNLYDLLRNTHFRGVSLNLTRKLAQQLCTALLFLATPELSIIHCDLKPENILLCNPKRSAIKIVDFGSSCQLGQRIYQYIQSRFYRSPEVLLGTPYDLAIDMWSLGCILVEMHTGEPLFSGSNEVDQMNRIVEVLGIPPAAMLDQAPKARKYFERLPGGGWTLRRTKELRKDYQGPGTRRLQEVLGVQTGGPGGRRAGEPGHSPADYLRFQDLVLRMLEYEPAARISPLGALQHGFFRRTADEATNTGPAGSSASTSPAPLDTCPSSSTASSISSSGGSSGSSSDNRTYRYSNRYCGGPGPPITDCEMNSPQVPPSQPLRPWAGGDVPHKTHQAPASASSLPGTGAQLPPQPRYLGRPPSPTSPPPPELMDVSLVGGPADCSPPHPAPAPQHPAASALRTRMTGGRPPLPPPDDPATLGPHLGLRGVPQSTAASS

[6] = Cytotoxicity against patient-derived WK1 cells assessed as reduction in cell viability after 5 days by Alamar blue assay; type: functional, cell-based; settings: Homo sapiens, WK1, 120 h; outline: as §1
[7] = target: Dual specificity protein kinase CLK1 (Homo sapiens, UniProt P49759); assay: Inhibition of CLK1 (unknown origin) using KKGRSRSRSRSRSR as substrate after 40 mins in presence of [gamma-33P]ATP by microbeta scintillation counting
Sequence of Dual specificity protein kinase CLK1 (P49759 whole entry): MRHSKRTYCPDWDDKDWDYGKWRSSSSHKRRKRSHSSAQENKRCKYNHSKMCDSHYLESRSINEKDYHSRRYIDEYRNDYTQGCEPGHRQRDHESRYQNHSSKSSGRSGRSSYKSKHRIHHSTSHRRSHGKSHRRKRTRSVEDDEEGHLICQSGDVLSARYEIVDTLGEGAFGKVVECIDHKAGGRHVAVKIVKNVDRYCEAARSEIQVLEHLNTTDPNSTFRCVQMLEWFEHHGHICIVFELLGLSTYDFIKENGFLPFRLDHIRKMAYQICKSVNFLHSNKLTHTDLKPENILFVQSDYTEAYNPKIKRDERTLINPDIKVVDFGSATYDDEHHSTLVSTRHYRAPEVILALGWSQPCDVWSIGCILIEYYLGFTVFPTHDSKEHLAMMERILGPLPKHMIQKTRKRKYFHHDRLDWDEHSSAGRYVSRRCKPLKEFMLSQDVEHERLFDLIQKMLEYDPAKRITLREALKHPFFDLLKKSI
Outline: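 CLK1 was assayed with RS peptide substrate at 100 µM ATP.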

[8] = Cytotoxicity against patient-derived RN1 cells assessed as reduction in cell viability after 3 days by Alamar blue assay; type: functional, cell-based; settings: Homo sapiens, RN1, 72 h; outline: as §1
[9] = target: T1, Dual specificity tyrosine-phosphorylation-regulated kinase 2 (Homo sapiens, UniProt Q92630); assay: Inhibition of DYRK2 (unknown origin) using woodtide as substrate after 40 mins in presence of [gamma-33P]ATP by microbeta scintillation counting
T1 sequence (Q92630 whole entry): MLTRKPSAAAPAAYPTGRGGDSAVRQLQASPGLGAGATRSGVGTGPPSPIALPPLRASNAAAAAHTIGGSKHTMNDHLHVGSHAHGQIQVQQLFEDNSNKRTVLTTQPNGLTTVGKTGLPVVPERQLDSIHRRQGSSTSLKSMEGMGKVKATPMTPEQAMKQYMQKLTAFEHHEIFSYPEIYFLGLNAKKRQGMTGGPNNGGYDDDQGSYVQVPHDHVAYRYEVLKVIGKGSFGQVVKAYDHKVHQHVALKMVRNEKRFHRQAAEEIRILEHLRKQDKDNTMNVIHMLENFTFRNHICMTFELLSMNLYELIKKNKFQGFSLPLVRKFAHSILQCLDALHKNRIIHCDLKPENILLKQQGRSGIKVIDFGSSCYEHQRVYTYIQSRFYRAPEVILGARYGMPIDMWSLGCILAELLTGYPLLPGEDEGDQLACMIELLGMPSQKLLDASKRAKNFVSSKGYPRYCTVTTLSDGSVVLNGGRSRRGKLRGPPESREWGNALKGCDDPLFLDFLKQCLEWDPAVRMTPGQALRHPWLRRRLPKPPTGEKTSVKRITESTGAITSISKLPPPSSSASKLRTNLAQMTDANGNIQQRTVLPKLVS

[10] = tested on: U-251; assay: Antiinvasive activity in human U251 cells assessed as velocity of invasion at 1 uM measured up to 20 hrs by matrigel assay (reference value: 1151 to 1710 micrometer/hr); type: functional
[11] = Antimigratory activity in patient-derived RN1 cells assessed as velocity of migration at 10 uM measured up to 20 hrs by wound scratch assay (reference value: 937 to 1174 micrometer/hr); type: functional, Homo sapiens
Outline: (§2)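 Wound-healing migration assay: cell movement across the wound is measured as velocity (µm/h). Compounds were tested at 0, 1.0, 5.0 and 10.0 µM. Values are mean ± SEM of 3 independent experiments.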

[12] = Antimigratory activity in patient-derived RN1 cells assessed as velocity of migration at 1 uM measured up to 20 hrs by wound scratch assay (reference value: 937 to 1174 micrometer/hr); type: functional, Homo sapiens; outline: as §2
[13] = tested on: U-251; assay: Antimigratory activity in human U251 cells assessed as velocity of migration at 5 uM measured up to 20 hrs by wound scratch assay (reference value: 2159 to 2653 micrometer/hr); type: functional; outline: as §2
[14] = tested on: A 172; assay: Antimigratory activity in human A172 cells assessed as velocity of migration at 10 uM measured up to 20 hrs by wound scratch assay (reference value: 2650 to 3123 micrometer/hr); type: functional; outline: as §2
[15] = tested on: U-251; assay: Cytotoxicity against human U251 cells assessed as reduction in cell viability after 3 days by Alamar blue assay; type: functional, cell-based; settings: U-251, 72 h
[16] = tested on: A 172; assay: Cytotoxicity against human A172 cells assessed as reduction in cell viability after 3 days by Alamar blue assay; type: functional, cell-based; settings: A 172, 72 h
[17] = tested on: U-251; assay: Antimigratory activity in human U251 cells assessed as velocity of migration at 10 uM measured up to 20 hrs by wound scratch assay (reference value: 2159 to 2653 micrometer/hr); type: functional; outline: as §2
[18] = tested on: A 172; assay: Antiinvasive activity in human A172 cells assessed as velocity of invasion at 1 uM measured up to 20 hrs by matrigel assay (reference value: 2659 to 3047 micrometer/hr); type: functional
[19] = tested on: U-251; assay: Antimigratory activity in human U251 cells assessed as velocity of migration at 1 uM measured up to 20 hrs by wound scratch assay (reference value: 2159 to 2653 micrometer/hr); type: functional; outline: as §2
[20] = tested on: U-251; assay: Antiinvasive activity in human U251 cells assessed as velocity of invasion at 5 uM measured up to 20 hrs by matrigel assay (reference value: 1151 to 1710 micrometer/hr); type: functional
[21] = tested on: A 172; assay: Antimigratory activity in human A172 cells assessed as velocity of migration at 1 uM measured up to 20 hrs by wound scratch assay (reference value: 2650 to 3123 micrometer/hr); type: functional; outline: as §2
[22] = tested on: U-251; assay: Antiinvasive activity in human U251 cells assessed as velocity of invasion at 10 uM measured up to 20 hrs by matrigel assay (reference value: 1151 to 1710 micrometer/hr); type: functional
[23] = tested on: A 172; assay: Antimigratory activity in human A172 cells assessed as velocity of migration at 5 uM measured up to 20 hrs by wound scratch assay (reference value: 2650 to 3123 micrometer/hr); type: functional; outline: as §2
[24] = Antimigratory activity in patient-derived RN1 cells assessed as velocity of migration at 5 uM measured up to 20 hrs by wound scratch assay (reference value: 937 to 1174 micrometer/hr); type: functional, Homo sapiens; outline: as §2
[25] = tested on: A 172; assay: Antiinvasive activity in human A172 cells assessed as velocity of invasion at 10 uM measured up to 20 hrs by matrigel assay (reference value: 2659 to 3047 micrometer/hr); type: functional
[26] = tested on: A 172; assay: Antiinvasive activity in human A172 cells assessed as velocity of invasion at 5 uM measured up to 20 hrs by matrigel assay (reference value: 2659 to 3047 micrometer/hr); type: functional

Compound	EC50 [2]	EC50 [3]	IC50 [4]	IC50 [5]	EC50 [6]	IC50 [7]	EC50 [8]	IC50 [9]	further results
CC[C@]1(O)C[C@@H]2CN(CCc3c([nH]c4ccccc34)[C@@](C(=O)OC)(c3cc4c(cc3OC)N(C)[C@H]3[C@@](O)(C(=O)OC)[C@H](OC(C)=O)[C@]5(CC)C=CCN6CC[C@]43[C@@H]65)C2)C1	–	–	–	–	–	–	–	–	inhibition [1]: Active
Oc1ccc(-c2cnc3[nH]cc(-c4ccc(-c5nnn[nH]5)cc4)c3c2)cc1	> 50000 nM	> 50000 nM	280 nM	172 nM	> 50000 nM	85 nM	> 50000 nM	416 nM	–
Oc1ccc(-c2ccc3[nH]cc(-c4ccc(O)cc4)c3c2)cc1	> 50000 nM	> 50000 nM	> 1000 nM	> 1000 nM	> 50000 nM	> 1000 nM	> 50000 nM	> 1000 nM	–
Oc1ccc(-c2cnc3[nH]cc(-c4ccc(O)cc4)c3c2)cc1	5100 nM	4100 nM	14 nM	15 nM	1100 nM	48 nM	2000 nM	166 nM	–
Oc1ccc(-c2cnc3[nH]cc(-c4ccc5[nH]ccc5c4)c3c2)cc1	6300 nM	2200 nM	169 nM	83 nM	6200 nM	117 nM	5700 nM	571 nM	–
Oc1ccc(-c2c[nH]c3ncc(-c4ccc5[nH]ccc5c4)cc23)cc1	> 50000 nM	30000 nM	204 nM	51 nM	> 50000 nM	26 nM	> 50000 nM	644 nM	–
Nc1ccc(-c2c[nH]c3ncc(-c4ccc(O)cc4)cc23)cc1	> 50000 nM	> 50000 nM	> 1000 nM	> 1000 nM	> 50000 nM	> 1000 nM	> 50000 nM	> 1000 nM	Activity [10]: 1451 um/hr; Activity [11]: 791 um/hr; Activity [12]: 1070 um/hr; Activity [13]: 2370 um/hr; Activity [14]: 2827 um/hr; EC50 [15]: > 50000 nM; EC50 [16]: > 50000 nM; Activity [17]: 2702 um/hr; Activity [18]: 2411 um/hr; Activity [19]: 2331 um/hr; Activity [20]: 1481 um/hr; Activity [21]: 3123 um/hr; Activity [22]: 1380 um/hr; Activity [23]: 3065 um/hr; Activity [24]: 929 um/hr; inhibition [1]: inactive; Activity [25]: 2707 um/hr; Activity [26]: 2232 um/hr
O=C(Nc1ccc(O)cc1)c1c[nH]c2ncc(-c3ccc(O)cc3)cc12	> 50000 nM	> 50000 nM	> 1000 nM	> 1000 nM	> 50000 nM	> 1000 nM	> 50000 nM	> 1000 nM	–
O=C(Nc1cccc(O)c1)c1c[nH]c2ncc(-c3ccc(O)cc3)cc12	> 50000 nM	> 50000 nM	> 1000 nM	> 1000 nM	> 50000 nM	> 1000 nM	> 50000 nM	> 1000 nM	–
CS(=O)(=O)Nc1ccc(-c2cnc3[nH]cc(-c4ccc(O)cc4)c3c2)cc1	13000 nM	42000 nM	56 nM	130 nM	42000 nM	44 nM	14000 nM	724 nM	–
O=[N+]([O-])c1ccc(-c2cnc3[nH]cc(-c4ccc(O)cc4)c3c2)cc1	> 50000 nM	> 50000 nM	212 nM	198 nM	> 50000 nM	187 nM	> 50000 nM	> 1000 nM	–
Oc1ccc(-c2ccc3[nH]nc(-c4ccc(O)cc4)c3c2)cc1	> 50000 nM	> 50000 nM	> 1000 nM	> 1000 nM	> 50000 nM	> 1000 nM	> 50000 nM	> 1000 nM	–
NC(=O)Nc1ccc(-c2cnc3[nH]cc(-c4ccc(O)cc4)c3c2)cc1	> 50000 nM	28000 nM	31 nM	17 nM	> 50000 nM	9.6 nM	22000 nM	476 nM	–
O=C(Nc1cccc(O)c1)c1cnc2[nH]cc(-c3ccc(O)cc3)c2c1	38900 nM	5700 nM	127 nM	138 nM	13200 nM	34 nM	13800 nM	847 nM	–
CC(=O)O[C@H]1C(=O)[C@@]2(C)[C@H]([C@H](OC(=O)c3ccccc3)[C@]3(O)C[C@H](OC(=O)[C@H](O)[C@@H](NC(=O)c4ccccc4)c4ccccc4)C(C)=C1C3(C)C)[C@]1(OC(C)=O)CO[C@@H]1C[C@@H]2O	–	–	–	–	–	–	–	–	inhibition [1]: Active
O=C(Nc1ccc(O)cc1)c1cnc2[nH]cc(-c3ccc(O)cc3)c2c1	37800 nM	5200 nM	344 nM	128 nM	21000 nM	12 nM	12500 nM	> 1000 nM	–
Oc1ccc(-c2c[nH]c3ncc(-c4ccc(-c5nnn[nH]5)cc4)cc23)cc1	> 50000 nM	> 50000 nM	86 nM	42 nM	> 50000 nM	70 nM	> 50000 nM	408 nM	–
